NPY-Y1 PAM-ag – potentiates or activates human NPY-Y1 receptor; AID 1304; P25929; NPY-Y1 expressing cells, potentiator/agonist activation; actives 0.37% (n = 220,000); activation, % at 3.6 µM; in the data active = activation above about 33%, passing the limit was not always enough;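 note: cells stimulated with NPY at EC10 then isoproterenol at EC100; 0% = low agonist plus stimulus and 100% = saturating agonist plus stimulus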
S1P4 agonist – human S1P4 receptor agonism. O95977. S1P4-expressing cell line, agonist reporter assay. activation, % at 4.98 µM. actives 0.35% (n = 220,000). AID 1509; in the data active = activation above about 11%;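 note: 0% = DMSO vehicle and 100% = reference agonist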
Target sequence (O95977 whole entry, looked up): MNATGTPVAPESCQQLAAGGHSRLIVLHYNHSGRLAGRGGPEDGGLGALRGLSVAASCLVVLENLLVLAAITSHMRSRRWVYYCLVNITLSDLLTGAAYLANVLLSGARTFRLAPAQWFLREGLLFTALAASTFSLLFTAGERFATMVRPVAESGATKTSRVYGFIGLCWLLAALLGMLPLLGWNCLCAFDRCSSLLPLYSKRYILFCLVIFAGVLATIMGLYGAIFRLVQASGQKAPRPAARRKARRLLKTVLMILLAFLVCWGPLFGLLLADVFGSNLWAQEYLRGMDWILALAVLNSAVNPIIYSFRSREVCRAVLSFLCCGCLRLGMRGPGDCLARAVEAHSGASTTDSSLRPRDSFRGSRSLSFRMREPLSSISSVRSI
NPY-Y1 antag – blocks the human neuropeptide Y Y1 receptor. AID 1040. inhibition, % at 3.6 µM. P25929. HEK293-CNG Y1 cells, membrane potential fluorescence; NPY at EC95, then isoproterenol. actives 1% (n = 200,000);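 active = inhibition above the campaign mean inhibition of all tested compounds plus 3 SD, cut at about 20% in these data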;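 note: 0% = DMSO wells given NPY plus isoproterenol and 100% = isoproterenol alone without NPY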
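System: HEK293 cells with Y1 receptor plus CNG channel / Probe or stimulus: NPY 25 nM then isoproterenol 1 µM plus Ro 20-1724 25 µM / Compound: one concentration, 3.6 µM, in 0.4% DMSO / Schedule: compound incubation 1 h at room temperature, readout 45 min post-stimulation / Measured by: membrane potential fluorescence / Read-out: % inhibition of NPY effect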
S1P4 antag – antagonists of human S1P4 receptor | O95977 | AID 1510 | actives 0.26% (n = 220,000) | inhibition, % at 4.98 µM | S1P4-expressing cells, antagonist mode, reporter read-out; in the data active = inhibition above about 29%;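 note: 0% = wells stimulated with agonist and 100% = vehicle wells without agonist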
NPY-Y2 PAM-ag – potentiates or activates human NPY-Y2 receptor; P49146; cells expressing NPY-Y2, potentiator/agonist read-out; activation, % at 3.6 µM; actives 0.45% (n = 220,000); AID 1359; in the data active = activation above about 27%;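 note: cells stimulated with NPY near EC25 plus isoproterenol at EC100; 0% = vehicle plus submaximal agonist and 100% = vehicle plus saturating agonist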
NPY-Y2 antag – NPY-Y2 (human) receptor antagonism; P49146; NPY-Y2 expressing cells, antagonist mode; inhibition, % at 2.7 µM; actives 0.99% (n = 140,000); in the data active = inhibition above about 17%;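 note: 0% = vehicle with agonist challenge and 100% = reference antagonist with challenge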
S1P4 ag conf – human S1P4 agonism, confirmation; shares compounds with S1P4 agonist; S1P4 agonist cell-based reporter assay; activation, % at 4.98 µM; actives 7% (n = 740); AID 1523; in the data active = activation above about 12%;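 note: 0% = vehicle and 100% = full reference agonist response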
S1P1 ag – counter-screen for S1P4 agonists: agonists of human S1P1. shares compounds with S1P4 agonist. S1P1 agonist cell-based assay, activation. activation, % at 4.98 µM. actives 4% (n = 740). AID 1563; in the data active = activation above about 21%;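 note: 0% = vehicle wells and 100% = reference agonist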
Target sequence (P21453 whole entry, looked up): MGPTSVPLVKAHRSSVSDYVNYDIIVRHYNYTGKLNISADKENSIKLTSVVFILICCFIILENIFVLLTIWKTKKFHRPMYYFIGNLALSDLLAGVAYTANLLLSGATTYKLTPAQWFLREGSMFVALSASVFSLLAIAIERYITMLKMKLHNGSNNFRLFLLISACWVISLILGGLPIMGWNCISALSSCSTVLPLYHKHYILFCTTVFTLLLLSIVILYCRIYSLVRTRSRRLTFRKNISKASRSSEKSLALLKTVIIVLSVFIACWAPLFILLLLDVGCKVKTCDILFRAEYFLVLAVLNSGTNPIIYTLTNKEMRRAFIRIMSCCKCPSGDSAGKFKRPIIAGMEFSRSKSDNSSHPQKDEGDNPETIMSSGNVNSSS
S1P4 antag cf – confirmation of human S1P4 receptor antagonists; shares compounds with S1P4 antag; S1P4-expressing cell line, antagonist mode, reporter read-out; inhibition, % at 4.98 µM; actives 71% (n = 520); AID 1524; in the data active = inhibition above about 30%
S1P1 antag – counter-screen for S1P4 antagonists: antagonists of human S1P1; shares compounds with S1P4 antag; cell-based S1P1 antagonist counterscreen, inhibition; inhibition, % at 4.98 µM; actives 37% (n = 520); AID 1564; in the data active = inhibition above about 40%;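 note: receptor stimulated with S1P near its EC80; 0% = agonist stimulated wells and 100% = vehicle only wells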
* marks the source's active call; other numbers are inactive results; · = no result given. A selection: hits, their analogues and other compounds. The true share with any hit is near 2.4%.

SMILES | NPY-Y1 PAM-ag | S1P4 agonist | NPY-Y1 antag | S1P4 antag | NPY-Y2 PAM-ag | NPY-Y2 antag | S1P4 ag conf | S1P1 ag | S1P4 antag cf | S1P1 antag
CCC(C)c1ccc(S(=O)(=O)N2CCN(C(C)CC(=O)O)CC2)cc1 (centres undefined) | -22.6 | 1.6 | -1.4 | 6.9 | -7.0 | · | · | · | · | ·
CC(=O)c1c(C)[nH]c(C(=O)OCC(=O)N2c3ccccc3NC(=O)C2(C)C)c1C | -9.8 | 1.1 | 0.5 | -5.2 | 1.4 | 0.5 | · | · | · | ·
COc1ccc(C(=O)Nn2cnnc2)cc1OC | -10.1 | -1.1 | · | -7.4 | -5.0 | · | · | · | · | ·
CC(=O)c1cc(Cl)ccc1OC(=O)c1ccco1 | 22.1 | 0.8 | 2.3 | -4.4 | 2.2 | 1.8 | · | · | · | ·
O=C(COC(=O)c1cn(-c2ccccc2)nc1-c1cccs1)NC1CC1 | 3.1 | 33.9* | -2.1 | -8.6 | -4.8 | 1.8 | -2.3 | -11.7 | · | ·
O=C(NC1CCN(Cc2ccccc2)CC1)c1cccc(S(=O)(=O)Nc2cc(C(F)(F)F)ccc2Cl)c1 | -0.3 | 24.7* | -6.6 | -23.9 | -12.9 | -0.8 | -1.6 | -1.7 | · | ·
NS(=O)(=O)c1ccc(N2N=C(c3ccc(Br)cc3)CC2c2ccc(F)cc2)cc1 (centres undefined) | -11.3 | 24.0* | 6.9 | -22.8 | 0.3 | 8.3 | 42.5* | 112.1* | · | ·
O=C(Nc1ccc2c(c1)OCO2)N1CCCC1 | 6.7 | 45.6* | 1.6 | -1.5 | 7.7 | · | -2.2 | 3.4 | · | ·
COc1ccc(NC(=S)Nc2cccc3cnccc23)cc1 | 0.0 | 0.9 | 4.6 | -14.4 | 7.6 | -1.0 | · | · | · | ·
N#Cc1nc(COc2ccc(Cl)cc2)oc1NCc1ccc2c(c1)OCO2 | -2.6 | 2.2 | 0.0 | 9.9 | -16.4 | 13.5 | · | · | · | ·
Cc1ccccc1-n1c(SCC(=O)N/N=C/C=C/c2ccccc2[N+](=O)[O-])nc2ccccc2c1=O | 4.7 | 14.1* | 1.0 | -14.8 | 16.6 | 0.3 | -2.9 | -11.6 | · | ·
O=C(NC(Cc1ccccc1)C(=O)Oc1ccc2c(C(F)(F)F)cc(=O)oc2c1)OCc1ccccc1 (centres undefined) | -31.4 | 0.5 | 2.2 | 29.7* | 6.5 | 5.4 | · | · | 47.2* | 24.2
CC(C)n1c(C(=O)OCC(=O)NCc2ccc3c(c2)OCO3)cc2occc21 | -23.4 | 1.4 | 5.2 | 5.2 | -6.0 | 13.8 | · | · | · | ·
Cn1c(C(O)C(O)c2ccccc2)nc2ccccc21 (centres undefined) | 9.2 | 0.5 | -4.9 | 15.6 | 5.9 | · | · | · | · | ·
CCCc1ccc(OCC(=O)Nc2cc(S(=O)(=O)CC)ccc2O)cc1 | 2.9 | 12.4* | 2.1 | -20.2 | -9.0 | · | -0.8 | 2.0 | · | ·
Cc1nc(C)c(CCNC(=O)c2ccccc2Br)s1 | 7.3 | 1.0 | 2.3 | -26.8 | -8.4 | 1.6 | · | · | · | ·
O=C(Cn1nnc(-c2ccccc2)n1)NCc1ccco1 | -27.4 | -3.7 | -2.9 | 1.4 | -18.6 | 2.5 | · | · | · | ·
COc1ccc(C/C(C)=N/NC(=O)c2cccnc2)cc1 | 12.5 | 0.4 | -1.3 | 4.1 | -1.1 | 0.8 | · | · | · | ·
S=C(c1cn(CCOc2cccc3ccccc23)c2ccccc12)N1CCCC1 | 3.0 | 29.2* | 4.4 | -6.4 | 2.2 | 1.7 | -2.5 | -1.1 | · | ·
COC(=O)c1ccc(NC(=O)c2ccccc2)o1 | -8.1 | 24.8* | -8.8 | -7.4 | 0.0 | -1.1 | -1.8 | -4.8 | · | ·
N#CC1=C(N)Oc2cc(N)ccc2C1C1CCCCC1 (centres undefined) | 9.8 | 13.8* | 0.8 | 3.7 | 14.9 | 1.1 | -1.4 | -3.1 | · | ·
CCCCNCc1cc2ccccc2o1 | -3.7 | 2.4 | · | -6.2 | -10.6 | · | · | · | · | ·
COCCCN1C(=O)c2ccc(C(=O)OCC(=O)NCCc3ccccc3)cc2C1=O | 3.2 | 16.3* | -0.6 | 0.3 | 2.8 | · | -1.9 | 3.5 | · | ·
Nc1cccc(-n2nncc2-c2ccc(Cl)cc2)c1 | 12.7 | -0.5 | -2.2 | 32.2* | -9.8 | 2.4 | · | · | 6.7 | 13.5
CCOC(=O)c1nnn(CC(=O)NC(=O)Nc2ccc(F)cc2)c1C(=O)OCC | -11.6 | 0.3 | -2.2 | -12.7 | 2.0 | · | · | · | · | ·
SMILES | NPY-Y1 PAM-ag | S1P4 agonist | NPY-Y1 antag | S1P4 antag | NPY-Y2 PAM-ag | NPY-Y2 antag | S1P4 ag conf | S1P1 ag | S1P4 antag cf | S1P1 antag
CN(C)CCOc1ccccc1C(C)(C)C | -23.7 | 1.7 | 1.0 | -208.3 | -19.3 | 2.0 | · | · | · | ·
CC(=O)Nc1ccccc1-c1nc2ccccc2nc1OCC(=O)c1ccc(Br)cc1 | 7.9 | 0.2 | 8.7 | -4.4 | -2.5 | 1.4 | · | · | · | ·
CCOC(=O)c1cc2ccc(OC(=O)c3ccco3)cc2oc1=O | -5.7 | 148.6* | -4.4 | -155.5 | 11.0 | 0.1 | 83.8* | 95.6* | · | ·
CCCCNC(=O)C1CC(c2c(Cl)cccc2Cl)=NO1 (centres undefined) | 15.4 | 13.0* | 3.9 | -18.9 | 3.8 | -0.5 | -2.1 | -1.3 | · | ·
Cc1cc2ccccn2c1C(=O)c1ccc(N/N=C/c2ccc(C(=O)O)cc2)c([N+](=O)[O-])c1 | 21.0 | 1.1 | · | -7.9 | -19.6 | · | · | · | · | ·
O=C(Nc1ccc(Oc2ncnc3cc(Cl)ccc23)nc1)c1cccs1 | -4.9 | -0.5 | · | 9.7 | 7.1 | · | · | · | · | ·
O=C(NCc1cccnc1)C1CCC(CNS(=O)(=O)c2cccc3nsnc23)CC1 (centres undefined) | 3.3 | -1.9 | · | 8.8 | -1.3 | · | · | · | · | ·
CCn1nc(C(=O)Nc2ccccc2C)c(Cl)c1Cl | -31.3 | 2.1 | 8.1 | 2.5 | -39.3 | 6.2 | · | · | · | ·
COc1ccc(N2CCN(C(CNC(=O)C(=O)NCC3CCCO3)c3ccco3)CC2)cc1 (centres undefined) | 0.6 | 13.1* | -0.1 | -7.3 | -5.5 | 3.6 | -1.7 | 0.2 | · | ·
C/C(CC(C)(C)C1CCCCC1)=N\NC(N)=S | 20.0 | -0.8 | 11.6 | 47.7* | 29.8 | 6.2 | · | · | 66.7* | -11.1
O=C(/C=C/c1ccccc1O)c1ccc(Cl)cc1 | -5.9 | -1.2 | -2.6 | 45.6* | -7.8 | · | · | · | 59.4* | 23.8
CCc1cc(=O)oc2c(CN3CCN(C)CC3)c(O)c(Cl)cc12 | -60.4 | 11.4* | -0.6 | -14.2 | -5.1 | 6.2 | 0.6 | -1.9 | · | ·
O=C(Nc1ccc(F)cc1F)Nc1ccccc1C(=O)NCCN1CCNC1=O | -8.5 | -0.2 | · | 30.5* | 5.2 | · | · | · | -14.4 | 11.2
Cc1ccc(S(=O)(=O)Nc2cccc3ncccc23)s1 | -12.8 | 1.1 | -4.2 | 47.2* | -12.8 | 0.8 | · | · | 108.0* | 108.7*
CC(C)N1CCN(Cc2cccs2)CC1CCO (centres undefined) | 1.7 | 63.9* | 8.2 | 7.8 | 10.6 | · | -1.6 | 4.0 | · | ·

Compound activity (PubChem)
